A selection: hits, their analogues and other compounds. The true share with any hit is near 2.3%.
TRPC4 agonist: activators of mouse TRPC4 channel, primary screen, Fluo4 calcium, HEK293 TRPC4beta/mu-opioid cells | Short transient receptor potential channel 4 (Mus musculus), Q9QUQ5 | Fluo4 calcium fluorescence; stronger effect = higher value | B-score at 10 µM | actives 0.49% (n = 310,000) | AID 2237, 2010;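 active = B-score above 5 SD of library B-scores, and initial fluorescence ratio not above library mean plus 5 SD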;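 note: positive B-score marks a calcium rise read as TRPC4 activation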
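Assay system: HEK293 cells stably co-expressing mouse TRPC4beta and mu-opioid receptor / Timing: Fluo4 dye loading 45 min at room temperature, 110 s recording / Signal: Fluo4 calcium-sensitive dye fluorescence, kinetic, 1 Hz baseline / Read-out: integrated baseline-normalised fluorescence ratio, converted to per-well B score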
TRPC4 potent: positive allosteric modulators of TRPC4, primary screen, cell-based, mouse TRPC4beta, HEK293 mu-opioid, Fluo-4 calcium | DAMGO EC20, Fluo-4 Ca2+ flux; stronger effect = higher value | B-score at 10 µM | actives 0.42% (n = 310,000) | AID 2227, 2009;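 active = B-score of calcium response area above 5 SD of library B-scores, with initial fluorescence ratio within 5 SD of library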;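 note: B-score of integrated fluorescence ratio over time as area under calcium response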
TRPC4 block: inhibitors of mouse TRPC4 channel, primary screen, Fluo4 calcium, HEK293 TRPC4beta/mu-opioid cells. Short transient receptor potential channel 4 (Mus musculus), Q9QUQ5. DAMGO-evoked Fluo4 calcium flux; stronger effect = lower value. B-score at 10 µM. actives 0.39% (n = 300,000). AID 2247, 2010;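 active = B-score over 3 SD under the library average, no early fluorescence shift, positive overall ratio signal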
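Assay system – HEK293 line stably carrying TRPC4beta and mu-opioid receptor · Doses – single dose · Detection – Fluo4 calcium-dye fluorescence, kinetic read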
TRPC6 inhibitor: mouse TRPC6 channel inhibitors, primary screen, cell-based, HEK293, membrane potential dye. Short transient receptor potential channel 6 (Mus musculus), Q61143. ACh-evoked depolarization; stronger effect = lower value. B-score at 10 µM. actives 1.1% (n = 310,000). AID 2553, 2010;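 active = B-score under library mean minus 3 SD, initial fluorescence not abnormally high, positive integrated signal ratio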;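 note: B-score derived from integrated fluorescence ratio over the kinetic read; more negative B-score means stronger inhibition of depolarization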
Target sequence (Q61143 whole entry, looked up): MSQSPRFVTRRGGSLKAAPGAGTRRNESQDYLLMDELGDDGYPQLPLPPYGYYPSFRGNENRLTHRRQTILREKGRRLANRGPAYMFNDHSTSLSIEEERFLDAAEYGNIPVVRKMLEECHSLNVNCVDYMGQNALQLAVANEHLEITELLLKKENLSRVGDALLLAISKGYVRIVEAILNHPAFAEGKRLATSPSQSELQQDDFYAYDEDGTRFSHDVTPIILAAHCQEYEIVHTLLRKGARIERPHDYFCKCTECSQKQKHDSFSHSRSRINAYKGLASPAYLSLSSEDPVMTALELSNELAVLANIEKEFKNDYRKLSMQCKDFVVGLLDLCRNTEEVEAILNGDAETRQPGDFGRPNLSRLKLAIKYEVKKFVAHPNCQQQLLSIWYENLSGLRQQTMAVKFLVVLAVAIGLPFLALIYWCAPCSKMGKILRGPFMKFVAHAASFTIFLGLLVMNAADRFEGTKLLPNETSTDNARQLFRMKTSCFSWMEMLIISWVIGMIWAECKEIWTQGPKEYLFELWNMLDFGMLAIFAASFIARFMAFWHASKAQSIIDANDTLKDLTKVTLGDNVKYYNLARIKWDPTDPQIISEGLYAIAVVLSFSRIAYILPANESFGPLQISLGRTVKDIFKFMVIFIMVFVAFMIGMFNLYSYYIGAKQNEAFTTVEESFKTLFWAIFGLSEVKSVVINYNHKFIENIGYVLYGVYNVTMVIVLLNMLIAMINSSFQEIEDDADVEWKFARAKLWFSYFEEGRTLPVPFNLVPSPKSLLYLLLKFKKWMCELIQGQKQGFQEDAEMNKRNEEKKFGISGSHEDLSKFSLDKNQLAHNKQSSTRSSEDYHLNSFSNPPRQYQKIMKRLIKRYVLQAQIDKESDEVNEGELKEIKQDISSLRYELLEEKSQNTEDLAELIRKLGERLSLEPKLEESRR
TRPC6 activator: mouse TRPC6 channel activators, primary screen, cell-based, HEK293, membrane potential dye; AID 2550, 2010; B-score at 10 µM; Short transient receptor potential channel 6 (Mus musculus), Q61143; HEK293-TRPC6 membrane potential dye fluorescence; stronger effect = higher value; actives 0.13% (n = 310,000);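 active = B-score of the integrated fluorescence ratio above library mean plus 3 SD, and starting fluorescence ratio within library mean plus 5 SD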;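 note: higher score means more depolarization so channel activation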
An asterisk follows results filed as active; i = inactive.

SMILES	TRPC4 agonist	TRPC4 potent	TRPC4 block	TRPC6 inhibitor	TRPC6 activator
C=C(c1ccc(O)cc1)c1ccc(O)cc1	i	i	-6*	i	i
COc1cccc(C(=O)N(C)CC2CCN(CCc3cccc(C(F)(F)F)c3)CC2)c1	109*	i	i	i	i
O=C(N/N=C/c1ccco1)C1COc2ccccc2O1 (stereo not given)	111*	i	i	i	i
COc1ccccc1C(CCNCc1ccc(N(C)C)cc1)c1ccc(OC(C)C)cc1 (stereo not given)	47*	i	i	i	i
CN(C)c1ccc(-c2sc(Nc3ccccc3)n[n+]2-c2ccc(F)cc2)cc1	222*	i	i	i	i
Cc1cc(NS(=O)(=O)c2ccc(NC(=O)CCCOc3ccccc3C)cc2)no1	i	i	i	i	i
Cc1cccc(NC(=S)NCc2ccncc2)c1C	i	i	i	i	i
Cc1[nH]c2ccccc2c1N=Nc1ccccc1F	i	i	-6*	i	i
C#CC[N+](C)(C)CCCCCCCCCC	i	i	i	i	i
C=CCN1CC(=O)N2C(c3ccccc3)c3[nH]c4ccccc4c3C[C@H]2C1=O (stereo not given in full)	i	13*	i	i	i
CC(C)C1CC(CCNCc2ccc3c(c2)OCO3)(c2ccccc2)CCO1 (stereo not given)	122*	i	i	i	i
CNC(=S)N1CCN(C(c2ccccc2)c2ccccc2)CC1	50*	i	-6*	i	i
CCN(CCCc1ccccc1)CCCc1ccccc1	i	i	i	i	i
Cc1cc(OCCCN2CCCC2)ccc1Cl	i	12*	i	i	i
O=C(Cn1c(=O)c2cccn2c2cccnc21)N1CCN(c2ccc(Cl)cc2)CC1	i	i	i	i	i
CN(Cc1cnn(C)c1)C(=O)c1ccc(OC2CCN(CCc3ccccc3)CC2)cc1	i	i	-6*	i	i
Fc1ccc(Nc2ncnc3sc4c(c23)CCC4)cc1	i	66*	i	i	i
Cc1c(C)c2ccc(OCC(=O)Nc3ccc(S(N)(=O)=O)cc3)c(C)c2oc1=O	i	i	i	i	i
CCOC(=O)c1sc2nc(CSc3ccccc3)nc(NCCN(C)C)c2c1C	i	i	-5*	i	i
CCOc1ccc(CSC2=NCCN2)cc1[N+](=O)[O-]	i	11*	i	i	i
CN(C)CCOc1cc(Cl)cc(Cl)c1	i	26*	i	i	i
O=C(CN1CCN(c2ccc([N+](=O)[O-])cc2)CC1)c1ccccc1	i	11*	i	i	i
c1ccc2c(CC3=NCCN3)cccc2c1	i	i	i	i	i
O=C(CS(=O)(=O)Cc1ccccc1)NCCc1ccc(F)cc1	i	i	i	i	i
CC1(c2ccccc2)O[C@@H]2C[C@H]3[C@@H]4CCC5=CC(=O)C=C[C@]5(C)[C@@]4(F)[C@@H](O)C[C@]3(C)[C@]2(C(=O)CO)O1 (stereo not given in full)	i	12*	i	i	i
SMILES	TRPC4 agonist	TRPC4 potent	TRPC4 block	TRPC6 inhibitor	TRPC6 activator
COc1cccc(OCCn2cc(C(C)=O)c3ccccc32)c1	i	i	i	i	i
COC(=O)c1cc(CSC(=N)N)ccc1OCCC(C)C	i	i	i	i	i
CCCCOc1ccc(CSC(CC(=O)O)C(=O)O)cc1 (stereo not given)	i	i	i	i	i
O=C(Cc1cccc2ccccc12)Nc1ccc(O)cc1C(=O)O	i	i	i	i	i
O=C(Nc1ccccc1)C1=C[C@@H](C2CCCCC2)C[C@@H](OCc2ccc(CO)cc2)O1	i	i	i	i	i
CCc1nnc(NC(=O)c2nc3nc(C)cc(C)n3n2)s1	i	i	i	-5.5*	i
O=C(OCC(=O)N1CCOCC1)c1cccc(S(=O)(=O)N2CCCc3ccccc32)c1	i	15*	i	i	i
O=C(O)C1C2C=CC(C2)C1C(=O)Nc1ccc2c(c1)OCCO2 (stereo not given)	i	i	i	i	i
O=C(NCC1CCN(Cc2ccccc2F)CC1)Nc1cccc(Br)c1	i	i	i	i	i
O=C(NCCCNCCCNC(=O)c1ccc(/C=N/O)nc1)c1ccc(/C=N/O)nc1	i	i	i	i	i
N=c1n(CCN2CCOCC2)c2ccccc2n1CC(=O)c1ccc(Cl)c(Cl)c1	i	i	i	i	i
COCc1cc(=O)n2[nH]c(C(C)(C)C)cc2n1	i	i	i	i	i
CNC(=S)N1N=C(c2ccc(C)cc2)CC1c1ccc(OC)cc1 (stereo not given)	i	i	i	i	i
O=[N+]([O-])c1ccc(SCCc2ccccn2)cc1	i	14*	i	i	i
Cc1cccc(N(C(=O)c2snc(C(N)=O)c2N)C(C(=O)NCC2CCCO2)c2ccc3ncccc3c2)c1 (stereo not given)	i	i	-6*	i	i
CCOC(=O)C1(CC2CCCCO2)CCN(Cc2ccccc2-c2ccco2)CC1 (stereo not given)	78*	i	i	i	i
Cc1cc(C)c2c(=O)n(CC(=O)NCCCN3CCN(c4ccccc4F)CC3)sc2n1	i	i	-5*	i	i
COc1ccc(S(=O)(=O)N2CCN(C3CCCC(C)C3)CC2)cc1 (stereo not given)	i	i	i	i	i
Cc1onc(-c2ccccc2)c1C(=O)NNC(=S)NC(=O)/C=C/c1ccccc1	59*	i	-7*	i	i
O=C(CCCCn1c(=O)c2ccccc2n(Cc2ccccc2F)c1=O)NC1CCN(Cc2ccccc2)CC1	i	12*	i	i	i
CC(=O)N1CCCc2cc(S(=O)(=O)N3CCN(C4CCCCC4)CC3)ccc21	57*	i	i	i	i
CC1CCN(C(=O)c2cc(F)c(F)cc2Cl)CC1	i	i	i	i	i
